We go through 2 compounds from publication PMC3205354 (Chemistry & biology, 2011).

Molecules are shown by their SMILES.

Test [1] addresses T1, FAPP1 PH domain (Homo sapiens, UniProt Q9HB20).
T1 sequence (Q9HB20 1-99): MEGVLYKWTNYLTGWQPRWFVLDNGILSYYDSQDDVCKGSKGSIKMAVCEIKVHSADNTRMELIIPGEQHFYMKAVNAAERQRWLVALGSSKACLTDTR
The experiment in a line: NMR 1H,15N HSQC titration. It is filed as binding. As to conditions: read-out: Kd (NMR); 25 mM Bis-Tris, 150 mM NaCl, pH 6.5, 25°C. The method, boiled down: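 Human FAPP1 PH (aa 1–99), ¹⁵N-labeled, expressed in E. coli Rosetta (DE3) pLysS in ¹⁵NH₄Cl minimal medium (0.1 mM IPTG, room temperature, 6 hr). It was purified on Talon resin, His tag removed with thrombin, then size exclusion. HSQC spectra of 0.1–0.2 mM protein were recorded at 600 MHz with stepwise ligand addition. Normalized ¹H/¹⁵N shift changes were fitted against ligand and protein concentrations to give Kd.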

The test system of test [2] is GST-fusion FAPP1 PH domain. As to the kind of experiment: Liposome binding assay. As to conditions: SUVs of POPC, POPE, POPS and PI (50:20:15:15); 20 mM MOPS, 100 mM KCl, pH 7.0. More on the design: species or system human. The method, boiled down:
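GST-tagged FAPP1 PH expressed in E. coli BL21(DE3) and purified on glutathione Sepharose. Lipids dried from CHCl3:MeOH:H2O (65:25:4) were resuspended in MOPS/KCl buffer and extruded 19 times through a 1 µm membrane. Liposomes were pelleted at 25,000 × g for 20 min, resuspended, and incubated with protein (stock 1.7 µg/µl) for 1 hr at room temperature. They were re-pelleted, and pellet and supernatant were analysed by SDS-PAGE.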

For test [3], the target named is T1, FAPP1 PH domain. The experiment in a line: SPR equilibrium binding to lipid vesicles. As to conditions: read-out: Kd (SPR); POPC/POPE/PI (75:20:5) liposomes; 10 mM HEPES (pH 7.4), 160 mM KCl, 25°C.
Test [4] deals with T1, FAPP1 PH domain. As to conditions: 5 mol% in monolayer; ref He, et al., 2011; cited from earlier work.

In the case of `O=P(O)(O)OC1[C@@H](O)[C@@H](O)C(OP(=O)(O)O)[C@H](O)[C@H]1O` (stereo partly shown) [Ins(1,4)P2, inositol 1,4-bisphosphate], the Kd (in general, the constant that tells how readily two partners part at equilibrium) on FAPP1 PH domain [1] worked out at 20 mM.
With `CCCCCCCCCCCCCCCC(=O)OC[C@H](COP(=O)(O)O[C@H]1[C@H](O)[C@@H](O)[C@H](OP(=O)(O)O)[C@@H](O)[C@H]1O)OC(=O)CCCCCCCCCCCCCCC` [C16-PtdIns(4)P], in test [2], the “partitioning of GST-FAPP1 PH between supernatant and pelleted SUVs” value is reported as “half of the protein associated with SUVs”. The Kd at FAPP1 PH domain [3] is 0.00046 mM. Moreover, the “surface pressure (πc)” value on FAPP1 PH domain [4] is listed as 33 mN/m.
